Data taken from ChEMBL document CHEMBL1121500, “Nitrobenzyl halides and carbamates as prototype bioreductive alkylating agents” (1980).
In brackets after ≈: the same amount, converted by molar mass.

Tests used:
Type in all cases: functional
EMT6 [1] = assay: Drug concentration required to achieve 50% kill of EMT6 cells under hypoxic conditions.; settings: Mus musculus, read-out: ED50 (the source's name)
Method in brief: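 Mouse EMT6 tumour monolayers in Waymouth's medium + 15% fetal calf serum. Hypoxia: flasks stoppered and gassed 95% N2/5% CO2 for 4 h at 37 °C, then drug added in acetone without breaking hypoxia. 1 h exposure, 0.01-500 μM. Cells washed, trypsinised, plated in replicate dishes under air; colonies scored after 8-10 days. ED50 from survival curves; ≥3 experiments.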

EMT6 [2] = assay: Drug concentration required to achieve 50% kill of EMT6 cells under oxygenated conditions.; settings: Mus musculus, read-out: ED50 (the source's name)
Method in brief: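 EMT6 monolayers in Waymouth's medium + 15% fetal calf serum, held in 95% air/5% CO2 in parallel with the hypoxic flasks. Drug in acetone, 0.01-500 μM, 1 h at 37 °C. Cells then trypsinised and replated in replicate dishes; surviving fraction by colony formation after 8-10 days. Concentration for 50% kill read from survival curves; at least three experiments per drug.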

[3] = Ratio of ED50 (aerobic) to ED50 (hypoxic)
Method in brief: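 Concentration giving 50% kill of EMT6 cells under aeration (95% air/5% CO2) divided by that under chronic hypoxia (95% N2/5% CO2, 4 h pre-gassing). Both from 1 h drug exposure at 37 °C with colony-formation read-out after 8-10 days.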

Structure (SMILES): CNC(=O)OCc1ccc([N+](=O)[O-])cc1
- EC50 (EMT6 [1]): 0.03 µg/mL (≈ 0.143 µM)
- EC50 (EMT6 [2]): 0.63 µg/mL (≈ 3 µM)
- Ratio [3]: 21

Structure (SMILES): O=C(NCCCl)OCc1ccc([N+](=O)[O-])cc1
- EC50 (EMT6 [1]): 10 µg/mL (≈ 38.7 µM)
- EC50 (EMT6 [2]): 31 µg/mL (≈ 120 µM)
- Ratio [3]: 3.1

Structure (SMILES): CNC(=O)OCc1ccccc1[N+](=O)[O-]
- EC50 (EMT6 [1]): 0.006 µg/mL (≈ 0.0285 µM)
- EC50 (EMT6 [2]): 3.57 µg/mL (≈ 17 µM)
- Ratio [3]: 595

Structure (SMILES): O=[N+]([O-])c1ccc(CCl)cc1
- EC50 (EMT6 [1]): 0.07 µg/mL (≈ 0.408 µM)
- EC50 (EMT6 [2]): 0.14 µg/mL (≈ 0.816 µM)
- Ratio [3]: 2

Structure (SMILES): O=[N+]([O-])c1ccccc1CBr
- EC50 (EMT6 [1]): 0.06 µg/mL (≈ 0.278 µM)
- EC50 (EMT6 [2]): 1.5 µg/mL (≈ 6.94 µM)
- Ratio [3]: 25

Structure (SMILES): O=C(Nc1ccccc1)OCc1ccc([N+](=O)[O-])cc1
- EC50 (EMT6 [1]): 0.08 µg/mL (≈ 0.294 µM)
- EC50 (EMT6 [2]): 0.22 µg/mL (≈ 0.808 µM)
- Ratio [3]: 2.7

Structure (SMILES): O=[N+]([O-])c1ccccc1CO
- EC50 (EMT6 [1]): 1.5 µg/mL (≈ 9.8 µM)
- EC50 (EMT6 [2]): 3 µg/mL (≈ 19.6 µM)
- Ratio [3]: 2

Structure (SMILES): O=[N+]([O-])c1ccc(CO)cc1 [PARANITROBENZYL ALCOHOL]
- EC50 (EMT6 [1]): 0.77 µg/mL (≈ 5.03 µM)
- EC50 (EMT6 [2]): 2.6 µg/mL (≈ 17 µM)
- Ratio [3]: 3.3

Structure (SMILES): O=[N+]([O-])c1ccc(CBr)cc1
- EC50 (EMT6 [1]): 0.06 µg/mL (≈ 0.278 µM)
- EC50 (EMT6 [2]): 0.1 µg/mL (≈ 0.463 µM)
- Ratio [3]: 1.7

Structure (SMILES): O=C(NCCCl)OCc1ccccc1[N+](=O)[O-]
- EC50 (EMT6 [1]): 0.65 µg/mL (≈ 2.51 µM)
- EC50 (EMT6 [2]): 52 µg/mL (≈ 201 µM)
- Ratio [3]: 80

Structure (SMILES): O=C(Nc1ccccc1)OCc1ccccc1[N+](=O)[O-]
- EC50 (EMT6 [1]): 0.22 µg/mL (≈ 0.808 µM)
- EC50 (EMT6 [2]): 6.8 µg/mL (≈ 25 µM)
- Ratio [3]: 31

Structure (SMILES): O=[N+]([O-])c1ccccc1CCl
- EC50 (EMT6 [1]): 0.1 µg/mL (≈ 0.583 µM)
- EC50 (EMT6 [2]): 1.2 µg/mL (≈ 6.99 µM)
- Ratio [3]: 12
